We go through 97 compounds from ChEMBL document CHEMBL4513216, “Probing the Open Global Health Chemical Diversity Library for Multistage-Active Starting Points for Next-Generation Antimalarials” (ACS Infect Dis, 2020).

The structures appear in SMILES notation.

A short description of this data set: Toxicity liver stage against HepG2, at 10uM. The arrangement: test concentration 10 uM, cell line HepG2-A16-CD81EGFP. In kind it is cell-based. The conditions noted are these: human, HepG2-A16-CD81EGFP cells; read-out: INHIBITION
A digest of the protocol: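 Uninfected HepG2-A16-CD81EGFP cells, 3 × 10^3 per well, 1536-well, plated on prespotted compound at 10 μM final, parasite-free screening media added to match infected plates; puromycin 10 μM positive, DMSO 0.5% negative; run in parallel with 48 h PbLuc assay at 37 °C, 5% CO2; viability by CellTiter-Glo luminescence, normalized to controls.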

`O=c1cc(Cn2ccnc2)nc2n1CCCN(CC1CCOCC1)C2`: the cytotoxicity at 10 µM stood at 12.7%. With `COc1ccc(C(=O)C2CCCN(Cc3ccccc3O)C2)c(OC)c1` (configuration not stated) the figure was 5.45%; with `Cc1nccc(N[C@H]2CN(CC(C)(C)N3CCOCC3)C[C@@H]2C2CC2)n1`, 3.03%. With `Cc1nccc(N2CCCC2CCNS(C)(=O)=O)n1` (configuration not stated) the figure was 0.146%; with `CCc1nc(C2CCCN(C(=O)C(C)(C)NS(C)(=O)=O)C2)no1` (configuration not stated), -12.1%. For `O=C1NCC(C(=O)NCc2ccccc2CN2CCOCC2)N1` (configuration not stated) the value was 3.64%; for `CCCS(=O)(=O)N1Cc2nccn2CC(Cn2cncn2)C1` (configuration not stated), -0.158%; for `CNC(=O)c1ccc(NC(=O)NC(C)c2cc(C)oc2C)cc1` (configuration not stated), -12.8%. In the case of `Cc1cccc(-c2ccc(C(=O)N3CCN(C4CC4)CC3)c(=O)[nH]2)c1`, the cytotoxicity at 10 µM worked out at 13.2%. For `N#Cc1ccc(CSCCN2CCOCC2)cc1` the value was 4.2%; for `CC(=O)c1cc(C(=O)N2Cc3ccccc3OC3(CCOCC3)C2)cs1`, -20%; for `CN(Cc1ccc(C(=O)Nc2sccc2C#N)cc1)Cc1ccno1`, -1.65%. For `c1ccc(-c2noc(CCCN3CCCC3Cn3cccn3)n2)cc1` (configuration not stated) the value was -13%; for `CN1CCN(Cc2c(-c3ccco3)[nH]c3ncccc23)CC1`, 5.63%. With `O=C(c1ccoc1)N1CC[C@@H]2[C@H]1CCC(=O)N2c1ccccc1`, the cytotoxicity at 10 µM is -0.362%. For `c1cc2c(cc1-c1noc3c1CN(C1CCSCC1)CC3)OCO2` the value was 5.51%. With `Cc1nc(CCC(=O)N2Cc3cnc(-c4ccccc4)nc3C2)n[nH]1` the figure was -0.227%; with `CC(=O)Nc1nc(C(=O)NC(C)c2ccc3c(c2)OCCO3)cs1` (configuration not stated), 0.409%; with `CC(C)Oc1ncnc2c1CCN(Cc1ccoc1)CC2`, 2.56%. For `COc1ccc(CC(=O)N(C)Cc2nnc3ccccn23)cc1` the value was 5.44%; for `CN1CCCN(c2ncnc(N3CCOCC3)c2N)CC1`, 1.08%. As for `CCc1nc(N)sc1C(=O)N1CCCC(COc2cccc(C)c2)C1` (configuration not stated), the cytotoxicity at 10 µM is -140%. For `OCCN1CCN(CC(O)c2ccc(C(F)(F)F)cc2)CC1` (configuration not stated) the value was -10%; for `COCCn1nc(C(=O)N(C)Cc2cnn(C)c2)ccc1=O`, -2.44%.

Regarding `Cc1nc(C)c(CC(=O)NCc2ccccc2F)s1`, the cytotoxicity at 10 µM stood at 6.23%. With `CC(=O)NCC(=O)N1Cc2nccn2CC(CN2CCCC2)C1` (configuration not stated) the figure was 2.34%. For `Cc1nn(C)c(C)c1C1COCCN1c1ncncc1Br` (configuration not stated) the value was -8.9%; for `CC(C)c1nn(C)c(N(C)C)c1CNCc1ccc(N(C)C)nc1`, -8.42%. For `Cc1ncsc1C(=O)NCCNc1cnccn1` the value was 0.00742%; for `O=C(NCC(F)(F)F)C1=NOC2(CCCNC2)C1` (configuration not stated), 2.16%; for `O=C(c1csc(Br)c1)N1CCCC(n2ccnc2)C1` (configuration not stated), 3.51%. As to `O=S(=O)(c1cccs1)N1Cc2nc(CN3CCCCC3)oc2C1`, the cytotoxicity at 10 µM is -121%. For `CCc1nnc(CN2CCC(N3CCN(CC)C3=O)CC2)o1` the value was 1.52%; for `CC1N(C)C(=O)COC12CCN(C(=O)Cc1ccsc1)CC2` (configuration not stated), 2.81%. As for `CN(C)c1ncc(-c2ccc(NC(=O)[C@@H]3CCCCN3)cc2)cn1`, the cytotoxicity at 10 µM was -7.94%. For `CCOc1ncnc2c1CCN(S(=O)(=O)C1CC1)CC2` the value was 3.42%; for `CCc1nc(C(=O)N2CC(C)CN(C)c3ccccc32)c[nH]1` (configuration not stated), -3.47%. With `O=C1CCC(=O)c2oc3ccc(Br)cc3c2N1` the figure was 2.44%; with `CCc1cc(C(=O)N[C@H]2CN(CCS(C)(=O)=O)C[C@@H]2C2CC2)[nH]n1`, 3.91%. With `COCCCN1CCN(c2ncnc3nc(C)cc(C)c23)CC1` the figure was 1.54%; with `COc1cccc(N2CCC(CNC(=O)CN3CSCC3=O)C2)c1` (configuration not stated), 0.342%. With `CO[C@H]1CO[C@@]2(CCCN(C(=O)N(C)C)C2)C1`, the cytotoxicity at 10 µM was -97.4%. With `O=S(=O)(NCCN1CC=CC1)c1cncc(Cl)c1`, the cytotoxicity at 10 µM is -2.42%. With `CS(=O)(=O)N1CCC(c2nnc3ccc(C(=O)NC4CCC4)cn23)C1` (configuration not stated) the figure was 3.6%; with `Cc1nn(C)cc1C(=O)N1CCC(CSc2ccccc2)C1` (configuration not stated), 2.84%; with `CCc1cnc(C)nc1N1CCN(C(N)=O)CC1`, -46.3%. With `CC(C)CN1C(=O)CO[C@@H]2CN(C(=O)C3CCOC3)C[C@H]21` (some centres not stated) the figure was -70.3%; with `Cc1c(-c2nc(-c3cccc(CN4CCOCC4)c3)no2)cnn1C`, -0.988%. For `Cc1ccc(CN2CCC3(CCC3NC(=O)c3ccn(C)c3)CC2)s1` (configuration not stated) the value was -151%; for `CCC1(CC)CC(=O)N(CC(O)c2cccc(Br)c2)C1=O` (configuration not stated), 3.89%; for `CCc1n[nH]c(C2CN(C(=O)c3csnn3)CCO2)n1` (configuration not stated), -2.5%. On to `CC(C)c1ocnc1C(=O)Nc1cccc(Cn2ccccc2=O)c1`, for which the cytotoxicity at 10 µM worked out at 8.15%. For `CC(=O)N(Cc1ncc(C(C)C)o1)C1CCN(Cc2ccno2)C1` (configuration not stated), the cytotoxicity at 10 µM was -11.1%. For `CC(C)c1nccn1C1CCCN(C(=O)c2cccc3c2OCO3)C1` (configuration not stated) the value was -7.71%; for `CCS(=O)(=O)N1CCC2(CC(=O)N(c3ccc4c(c3)OCO4)C2)C1` (configuration not stated), 9.17%; for `Cc1nonc1OCCNc1ncnc2sc3c(c12)CCNC3`, -1.69%. With `Cc1cc(N(C)CCC(O)c2ccccc2)n2nccc2n1` (configuration not stated) the figure was -2.84%; with `c1cnc(N2CCOCC3(CNCCO3)C2)nc1` (configuration not stated), -112%; with `Clc1ccc2cccnc2c1CNC1CCc2ncnn2C1` (configuration not stated), -6.53%.

With `CC(C)CN1C[C@@H]2CN(C(=O)c3cccn3C)C[C@@H]2C1=O`, the cytotoxicity at 10 µM is -111%.

In the case of `CN1CCN(C(=O)C[C@@H]2COC[C@H]3CN(c4ccncn4)C[C@@H]23)CC1`, the cytotoxicity at 10 µM was -134%. For `CCn1cnnc1CNC(=O)C1COc2ccc(Cl)cc2C1` (configuration not stated) the value was -0.845%; for `CC(C)(NC(=O)c1coc(COc2cccc(F)c2)n1)C(N)=O`, -136%.

With `CN1CCCC1CNC(=O)CCCOc1ccc(I)cc1` (configuration not stated), the cytotoxicity at 10 µM was -14%. Take `CCCc1cc(CN(C)C2CC(C)(C)NC(C)(C)C2)n[nH]1`: the cytotoxicity at 10 µM was -16.7%. On to `COc1ccccc1-c1cccc(C2CCCN(C3CCOCC3)C2)n1` (configuration not stated), for which the cytotoxicity at 10 µM stood at 5.7%. For `Cn1cnnc1C1CCN(C(=O)COCc2ccccc2Cl)CC1` the value was -6.07%. With `Cc1cc(NC(=O)CNC2CCc3nc(C(C)C)nn3C2)no1` (configuration not stated) the figure was -3.87%.

Turning to `Cc1cccc(C)c1OCCNC(=O)C(C)n1cncn1` (configuration not stated), the cytotoxicity at 10 µM was -1.46%. For `COc1ncc(CN2CCC3(CCNC(=O)CC3)CC2)cn1` the value was -144%; for `CCn1c(C)nnc1CN(C)C1CCN(Cc2ccccn2)C1` (configuration not stated), 1.8%. On to `CCC(CO)N(Cc1ccccn1)C(=O)c1ccc(C)c(Cl)c1` (configuration not stated), for which the cytotoxicity at 10 µM was -0.054%. `Cc1cncc(C2CCCN(C(=O)c3cnco3)C2)n1` (configuration not stated): the cytotoxicity at 10 µM was -6.94%. For the compound `O=C(NCc1ncc[nH]1)c1c(F)cccc1I`, the cytotoxicity at 10 µM was -6.78%. Regarding `O=C(NCc1cc2ccccc2[nH]1)C1CCCN(C(=O)N2CCCC2)C1` (configuration not stated), the cytotoxicity at 10 µM was 6.81%.

Turning to `COc1ccc(-c2nc(C3CCNCC3)cc3c2ncn3C)cc1`, the cytotoxicity at 10 µM is -124%. Regarding `c1ccc(CCNc2ncnc3c2CCN(Cc2c[nH]cn2)CC3)cc1`, the cytotoxicity at 10 µM was found to be 3.16%.

For `Cc1nc(NC(=O)c2cccnc2N2CCOCC2)sc1C`, the cytotoxicity at 10 µM was -0.0261%.

As for `Cc1nc(-c2ccco2)ccc1C(=O)NCCCN1CCOCC1`, the cytotoxicity at 10 µM is -4.02%. For `O=C(NC[C@H]1OC[C@@H](NCc2ccccn2)[C@@H]1O)N1CCOCC1` the value was 0.15%; for `O=C([C@@H]1CC[C@@H]2[C@@H](CCN2CCOCc2ccccc2)O1)N1CCCC1`, -110%. With `O=C(C1CCC1)N1CCN(Cc2ccccc2F)[C@H]2CS(=O)(=O)C[C@H]21` the figure was 0.15%; with `Cc1ccsc1C(=O)NCc1ccnc(N2CCN(C)CC2)c1`, -8.6%. With `CNC(=O)c1cccnc1NCc1ccc(-n2cccn2)cc1` the figure was 14.1%; with `CN1CCC(N(C)CCC(=O)N2CCC(CCc3ccccc3)CC2)C1` (configuration not stated), -5.87%; with `COC[C@H]1CN(CC2CC2)C(=O)[C@@H]2CCN(Cc3ccoc3)CC[C@H]12`, -2.05%. Regarding `CN(C)[C@H]1C[C@@H](Cc2cc(CO)on2)C1(C)C`, the cytotoxicity at 10 µM amounted to 0.994%.

Turning to `c1ccc(COc2cccc(CNC3CCc4ncnn4C3)c2)cc1` (configuration not stated), the cytotoxicity at 10 µM was -13.7%.

Regarding `CN(C)CCN1CCC2(CCCN(Cc3cccn3C)C2)C1=O` (configuration not stated), the cytotoxicity at 10 µM is -114%.

As to `O=C(CCc1ccsc1)Nc1cccnc1N1CCCC1`, the cytotoxicity at 10 µM is -7.07%. With `CCN(Cc1nc(C)no1)C(=O)C1CC(=O)N(Cc2cccnc2)C1` (configuration not stated) the figure was 4.03%; with `Cn1cc(CN2CCC(F)(F)C3(CCN(c4ncccn4)C3)C2)cn1` (configuration not stated), -0.58%; with `Cc1cc(CN(C)C(=O)NC(C)Cc2ccc(O)cc2)no1` (configuration not stated), 4.93%. For `CCc1ccsc1C(=O)N1CCN(C(=O)c2ccc(C)o2)CC1` the value was 6.98%; for `CN1CCN(CCCNCc2cc(O)c3cc(F)ccc3n2)CC1`, -45.4%; for `Cc1ccc(N(C)CC(O)COCc2ccccc2F)c(C)c1` (configuration not stated), 18%. With `O=C(NC[C@]12COC[C@H]1CN(CC1CCOCC1)C2)c1ccco1` the figure was -72.1%.
